Experiments:
Cavia porcellus [1] = organism: Cavia porcellus; experiment: Ability to display a naloxone-reversible inhibition of electrically induced contractions in GPI in the presence of 1.0 uM bestatin at concentration 10 e-6 M; format: functional
Cavia porcellus [2] = organism: Cavia porcellus; experiment: Ability to display a naloxone-reversible inhibition of electrically induced contractions in GPI by Morphine at 0.5 uM; format: functional
Cavia porcellus [3] = organism: Cavia porcellus; experiment: Percentage inhibition of compound against morphine at 10 e-7 M in guinea pig ileum tissue; format: functional
Method in brief: (§1)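 Hartley male guinea pigs (400–450 g); 3–4-cm segments of terminal ileum in a 3.5-mL Krebs bath at 37 ± 0.5 °C, gassed with 95% O2-5% CO2. […] Each was tested at least twice per preparation. Results are the average of at least three ilea from different animals.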

Cavia porcellus [4] = organism: Cavia porcellus; experiment: Inhibitory activity in guinea pig ileum tissue in the absence and presence of 10 nM naloxone; format: functional
Cavia porcellus [5] = organism: Cavia porcellus; experiment: Ability to display a naloxone-reversible inhibition of electrically induced contractions in GPI by Morphine at 0.1 uM; format: functional; method in brief: as §1
Cavia porcellus [6] = organism: Cavia porcellus; experiment: Ability to display a naloxone-reversible inhibition of electrically induced contractions in GPI in the presence of 1 uM bestatin at concentration 2 uM

| Structure (SMILES) | Inhibition (Cavia porcellus [1]) | Inhibition (Cavia porcellus [2]) | inhibition at 0.1 µM (Cavia porcellus [3]) | Ke (Cavia porcellus [4]) | Relative potency (Cavia porcellus [5]) | Inhibition (Cavia porcellus [5]) | Inhibition (Cavia porcellus [6]) |
| --- | --- | --- | --- | --- | --- | --- | --- |
| N[C@@H](Cc1ccccc1)C(=O)NCCNC(=O)[C@@H](N)Cc1ccc(O)cc1 | 12% | 49.5% | – | – | – | – | – |
| N[C@H](Cc1ccccc1)C(=O)NCCNC(=O)[C@@H](N)Cc1ccc(O)cc1 | 8% | – | 49.5% | – | – | – | – |
| CC(=O)N[C@H](Cc1ccccc1)C(=O)NCCNC(=O)C(N)Cc1ccc(O)cc1 (some centres not stated) | 89.5% | – | 40% | 4 nM | 1.6 | – | – |
| CC(=O)N[C@H](Cc1ccccc1)C(=O)NCC(C)(C)NC(=O)C(N)Cc1ccc(O)cc1 (some centres not stated) | 91.5% | – | 43.5% | 4.2 nM | 21.2 | – | – |
| CC(=O)N[C@H](Cc1ccccc1)C(=O)NC(C)(C)CNC(=O)C(N)Cc1ccc(O)cc1 (some centres not stated) | 42.5% | – | 40% | – | 0.27 | – | – |
| CC(=O)N[C@H](Cc1ccccc1)C(=O)NCCC(C)(C)NC(=O)C(N)Cc1ccc(O)cc1 (some centres not stated) | 53% | – | – | 3.3 nM | 0.22 | 40% | – |
| CC(=O)N[C@H](Cc1ccccc1)C(=O)NCCCNC(=O)C(N)Cc1ccc(O)cc1 (some centres not stated) | 29.5% | – | – | 4.4 nM | 0.0077 | 47% | – |
| CC(=O)NC(Cc1ccccc1)C(=O)NC(C)(C)CNC(=O)C(N)Cc1ccc(O)cc1 (stereo in doubt) | 16.3% | – | 47% | – | – | – | – |
| CC(=O)NC(Cc1ccccc1)C(=O)NCC(C)(C)NC(=O)C(N)Cc1ccc(O)cc1 (stereo in doubt) | 79.3% | – | 47% | 1.4 nM | 10 | – | – |
| CC(=O)NC(Cc1ccccc1)C(=O)NCCC(C)(C)NC(=O)C(N)Cc1ccc(O)cc1 (stereo in doubt) | 50.5% | – | – | 2.1 nM | 0.052 | 47% | – |
| CC(=O)NC(Cc1ccccc1)C(=O)NCCNC(=O)C(N)Cc1ccc(O)cc1 (stereo in doubt) | 10% | – | 49.5% | – | – | – | – |
| CC(=O)NC(Cc1ccccc1)C(=O)NCCCNC(=O)C(N)Cc1ccc(O)cc1 (stereo in doubt) | 5% | – | – | – | – | – | 8% |
